The results in this text go back to ChEMBL document CHEMBL1268966, “Tetrasubstituted naphthalene diimide ligands with selectivity for telomeric G-quadruplexes and cancer cells” (Bioorg Med Chem Lett, 2010).

Structures are written as SMILES. Activity calls are given as the source filed them. No cut-off for these calls is given here.

Assay [1] deals with Nucleic Acid. The assay is described as follows: Stabilization of human F21T G4-telomeric quadruplex by FRET assay in presence of duplex to quadruplex DNA ratio of 10:1. The assay is classed as nucleic-acid assay. The essentials:
(§1)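 FRET melting temperature assay reporting the shift in quadruplex melting temperature. Competition runs added excess duplex DNA at different ratios, expressed as G-quartet concentration versus duplex nucleotide phosphate concentration.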

Assay [2] can be described thus: Cytotoxicity against human WI138 cells after 96 hrs by SRB assay. On the technique in general: In SRB staining, fixed cells bind dye roughly in proportion to their protein.
The test system of a further assay is BXPC-3. The experiment in a line: Cytotoxicity against human BxPC3 cells after 96 hrs by SRB assay. Conditions: BXPC-3, 96 h.
The next assay concerns MIA PaCa-2. The experiment in a line: Cytotoxicity against human MIAPaCa2 cells after 96 hrs by SRB assay. Conditions: MIA PaCa-2, 96 h.
The test system of assay [3] is Nucleic Acid. The assay is described as follows: Stabilization of duplex DNA assessed as inhibition of human TOPO 3-alpha binding to duplex DNA by EMSA assay. The assay is classed as nucleic-acid assay. The essentials: (§2)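 In vitro EMSA measuring displacement of hPOT1 or Topo IIIα binding to the telomeric sequence WT26. For Topo IIIα, a duplex DNA substrate was tested in parallel.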
On the technique in general: In EMSA bound probe runs differently from free probe, usually more slowly.

For assay [4], the system named is Nucleic Acid. The assay is described as follows: Stabilization of Wt26 G-telomeric quadruplex DNA assessed as inhibition of human POT1 binding to DNA by EMSA assay. It is filed as nucleic-acid assay. The essentials:
as §2

Another assay has as its system A549. The assay is described as follows: Cytotoxicity against human A549 cells after 96 hrs by SRB assay. The following applies: A549, 96 h.
Assay [5] concerns Nucleic Acid. The experiment in a line: Stabilization of human G4-telomeric quadruplex 23-mer DNA assessed as topology at 1:1 to 1:15 DNA to compound ratio at pH 7.4 after 6 hrs by circular dichroism spectroscopy in presence of 100 mM Na+ ions. The assay is classed as nucleic-acid assay. The essentials:
(§3)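 Circular dichroism spectra of the human telomeric 23-mer DNA at pH 7.4 with various DNA:ligand ratios.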
For orientation: Circular dichroism is widely used to follow secondary structure.

In assay [6] the test system is Nucleic Acid. The assay is described as follows: Stabilization of human c-kit2 G4 DNA sequence assessed as melting temperature by FRET assay. The assay is classed as nucleic-acid assay.
Assay [7] concerns Nucleic Acid. The assay is described as follows: Stabilization of human F21T G4-telomeric quadruplex assessed as melting temperature by FRET assay. It is filed as nucleic-acid assay. Summed up: as §1
For the next assay, the system named is PANC-1. The experiment in a line: Cytotoxicity against human PANC1 cells after 96 hrs by SRB assay. Conditions: PANC-1, 96 h.
Assay [8] concerns Nucleic Acid. The assay is described as follows: Stabilization of Wt26 G-telomeric quadruplex DNA assessed as inhibition of human TOPO 3-alpha binding to DNA by EMSA assay. The assay is classed as nucleic-acid assay. Summed up: as §2
Assay [9] deals with Nucleic Acid. The assay is described as follows: Stabilization of human c-kit1 G4 DNA sequence assessed as melting temperature by FRET assay. The assay is classed as nucleic-acid assay.
The test system of assay [10] is Nucleic Acid. The assay is described as follows: Stabilization of human duplex DNA T-loop assessed as melting temperature by FRET assay. The assay is classed as nucleic-acid assay.
In assay [11] the test system is MCF7. The assay is described as follows: Cytotoxicity against human MCF7 cells after 96 hrs by SRB assay. Conditions: MCF7, 96 h.
In the next assay the test system is HPAC. The experiment in a line: Cytotoxicity against human HPAC cells after 96 hrs by SRB assay.
Assay [12] concerns Nucleic Acid. The assay is described as follows: Stabilization of human F21T G4-telomeric quadruplex assessed in presence of 300 fold excess duplex DNA by FRET assay. The assay is classed as nucleic-acid assay. Summed up: as §1
In assay [13] the test system is Nucleic Acid. The assay is described as follows: Stabilization of human G4-telomeric quadruplex 23-mer DNA assessed as topology at 1:1 to 1:15 DNA to compound ratio at pH 7.4 after 6 hrs by circular dichroism spectroscopy in presence of 100 mM K+ ions. It is filed as nucleic-acid assay. Summed up: as §3
Assay [14] relates to MCF7. The experiment in a line: Inhibition of human telomerase activity in human MCF7 cells at 50 nM after 1 week by modified TRAP assay. It is filed as cell-based. The essentials:
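MCF7 cells were exposed to 50 nM ligand for 1 week, then a further week. Telomerase activity was measured by a modified TRAP–LIG assay with denaturing gel separation. Each PCR product ladder's total intensity was scanned and integrated, then normalized to a positive control with untreated telomerase protein only.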

With `CN1CCN(CCCCCNc2cc3c4c(c(NCCCCCN5CCN(C)CC5)cc5c4c2C(=O)N(CCCCCN2CCN(C)CC2)C5=O)C(=O)N(CCCCCN2CCN(C)CC2)C3=O)CC1`, the outcome in the assay on Nucleic Acid [1], in the assay with Nucleic Acid [5] and in the assay on Nucleic Acid [13] was Active. For the same molecule, the half-maximal inhibitory concentration (IC50) – broadly, the point on the concentration scale where inhibition reaches its midpoint – in assay [2] was 8430 nM; in the assay on BXPC-3, 759 nM; in the assay with MIA PaCa-2 it was 121 nM; with A549, 258 nM; in the assay with PANC-1, 193 nM; in the assay on MCF7 [11], 196 nM. Also, the IC50 in the assay on HPAC is 205 nM. For the same molecule, in the assay on Nucleic Acid [3], the inhibition (as a rule, the drop in the measured response relative to a control, in per cent) is “inactive”. Moreover, the inhibition result in the assay on Nucleic Acid [4] and with Nucleic Acid [8] was “Active” each time. For the same molecule, the deltaTm in the assay on Nucleic Acid [6] turned out to be 7.7 K; with Nucleic Acid [7], 23.8 K; in the assay on Nucleic Acid [9] it was 1.5 K; with Nucleic Acid [10], 0.2 K. Further, the Activity in the assay with Nucleic Acid [12] worked out at 50%.

On to `CN1CCN(CCCNc2cc3c4c(c(NCCCN5CCN(C)CC5)cc5c4c2C(=O)N(CCCN2CCN(C)CC2)C5=O)C(=O)N(CCCN2CCN(C)CC2)C3=O)CC1`, for which the result in the assay with Nucleic Acid [1], with Nucleic Acid [5] and with Nucleic Acid [13] was Active. The IC50 in assay [2] was determined as 9040 nM; with BXPC-3, 1520 nM; with MIA PaCa-2, 111 nM; with A549 it was 108 nM; with PANC-1, 148 nM; in the assay on MCF7 [11], 167 nM. In addition, in the assay with HPAC, the midpoint of inhibition, the IC50, lay at 186 nM. For the same molecule, the inhibition result in the assay with Nucleic Acid [3] was “inactive”. For the same molecule, the inhibition result in the assay on Nucleic Acid [4] and with Nucleic Acid [8] was “Active” each time. Besides, the deltaTm with Nucleic Acid [6] was found to be 15.2 K; in the assay on Nucleic Acid [7], 28.3 K; in the assay with Nucleic Acid [9], 1.8 K; with Nucleic Acid [10], 1.3 K. Besides, in the assay with MCF7 [14], the inhibition turned out to be 50%. In addition, the Activity in the assay on Nucleic Acid [12] came out at 50%.

As for `CN1CCN(CCCCNc2cc3c4c(c(NCCCCN5CCN(C)CC5)cc5c4c2C(=O)N(CCCCN2CCN(C)CC2)C5=O)C(=O)N(CCCCN2CCN(C)CC2)C3=O)CC1`, the result in the assay on Nucleic Acid [1], in the assay on Nucleic Acid [5] and in the assay on Nucleic Acid [13] was Active. Moreover, the half-inhibitory concentration (IC50) in [2] is 5500 nM; with BXPC-3 it was 1020 nM; in the assay with MIA PaCa-2 it was 73 nM; with A549, 69 nM; in the assay with PANC-1 it was 106 nM; in the assay on MCF7 [11] it was 100 nM. In addition, the IC50 in the assay with HPAC worked out at 117 nM. For the same molecule, the deltaTm amounted to 16.7 K with Nucleic Acid [6], 24.7 K with Nucleic Acid [7], 4.9 K in the assay with Nucleic Acid [9] and 0.1 K in the assay on Nucleic Acid [10]. In addition, the Activity in the assay on Nucleic Acid [12] worked out at 50%.
